Assay outcomes as filed in PubChem BioAssay.
An excerpt weighted towards active compounds, which were near 2.8% of everything screened.
EBI2 block – EBI2 (human) antagonism; P32249; EBI2 beta-arrestin recruitment, luminescence, 7a,25-OHC stimulated; inhibition, % at 5 µM; actives 0.81% (n = 360,000); in the data active means inhibition above about 38%;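 further: enzyme fragment complementation signal reports receptor beta-arrestin coupling in cells; 0% = agonist plus DMSO wells and 100% = wells without agonist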
HTR2A ag – agonists of mouse serotonin 5-HT2A receptor (HTR2A); CHO-K1 mHTR2A beta-arrestin complementation, luminescence; percent of 30 µM serotonin response; activation, % at 7.6 µM; actives 0.66% (n = 360,000); AID 624169;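 active means activation above a run cutoff, the mean activation of all tested compounds plus 3 SD, cut at about 14% in these data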;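 further: 0% = plate median of compound wells and 100% = 30 µM serotonin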
Target sequence (P35363 whole entry, looked up): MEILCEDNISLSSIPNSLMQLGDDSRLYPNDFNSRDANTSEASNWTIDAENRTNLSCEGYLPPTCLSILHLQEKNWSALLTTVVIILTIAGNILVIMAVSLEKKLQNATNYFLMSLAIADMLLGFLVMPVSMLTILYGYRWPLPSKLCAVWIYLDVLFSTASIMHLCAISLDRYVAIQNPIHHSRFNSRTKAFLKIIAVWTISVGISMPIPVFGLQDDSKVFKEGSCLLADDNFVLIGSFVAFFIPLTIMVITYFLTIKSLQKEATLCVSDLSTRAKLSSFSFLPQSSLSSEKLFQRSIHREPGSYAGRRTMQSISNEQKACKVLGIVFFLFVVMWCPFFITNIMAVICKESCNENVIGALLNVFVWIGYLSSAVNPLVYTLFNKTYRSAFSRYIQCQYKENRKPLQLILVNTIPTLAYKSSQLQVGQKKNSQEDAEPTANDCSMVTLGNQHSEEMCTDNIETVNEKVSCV
MC4R antagonist – human MC4R antagonism in cAMP assay; P32245; MC4R-expressing cells, MTII-stimulated cAMP, LANCE TR-FRET; inhibition, % at 6.5 µM; actives 0.48% (n = 360,000); AID 540295;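 active means inhibition above its plate's cutoff, the mean of tested wells on that plate plus 3 SD, cut at about 29% in these data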;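 further: 0% = Melanotan II alone and 100% = Melanotan II plus saturating MCL0020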
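System – human MC4R-expressing U2OS cells · Also added – Melanotan II · Dosing – one concentration, 6.5 µM nominal · Timing – 30-min compound, 1-h challenge, 1-h detection, room temperature · Measured by – Eu-cAMP/anti-cAMP TR-FRET, emission 671 nm · Replicates – singlicate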
MC4R barr agon – agonists of human melanocortin 4 receptor (MC4R) beta-arrestin. P32245. U2OS MC4R beta-arrestin complementation, luminescence; percent of melanotan II response, DMSO zero. activation, % at 8.9 µM. actives 0.98% (n = 360,000);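 active means activation above a per-plate cutoff, the mean activation of sample wells on that plate plus 3 SD, cut at about 8% in these data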
* hit, by the source's call.

How did COc1cc(/C=C/C(=O)N2CCCC2)cc(OC)c1OC do in these assays?
EBI2 block: -12; HTR2A ag: 2; MC4R antagonist: 4; MC4R barr agon: -1

What do the screens show for `Cc1csc(NC(=O)COc2ccc3c(C)cc(=O)oc3c2)n1`?
EBI2 block: 3; HTR2A ag: 3; MC4R antagonist: -9; MC4R barr agon: 9.4*

What do the screens show for `COc1ccc(C2CC=C(C(C)=O)CN2S(=O)(=O)c2ccc(C)cc2)cc1` (stereo not given)?
EBI2 block: -1; HTR2A ag: -6

Results for COc1ccc(C(=O)/C=C2/C(=O)Nc3ccccc32)c(OC)c1 ?
EBI2 block: 80*; HTR2A ag: 3; MC4R antagonist: -9; MC4R barr agon: -3

Results for O=C(OCC1COC(c2ccccc2)(c2ccccc2)O1)c1ccccc1 (stereo not given) ?
EBI2 block: 4; HTR2A ag: -2; MC4R antagonist: 18; MC4R barr agon: 1

Results for CN1CCN(C(=O)c2ccccc2NS(=O)(=O)c2ccc(F)cc2)CC1 ?
EBI2 block: -1; HTR2A ag: 0; MC4R antagonist: 4; MC4R barr agon: -2

What do the screens show for `O=C(NCc1cccc(CNC(=O)C(=O)NCc2ccco2)c1)C(=O)NCc1ccco1`?
EBI2 block: -10; HTR2A ag: 11; MC4R antagonist: -1; MC4R barr agon: 9.6*

Results for Nc1c(S(=O)(=O)c2cccs2)c2nc3ccccc3nc2n1/N=C/c1cccc(O)c1 ?
EBI2 block: 58*; HTR2A ag: -1; MC4R antagonist: 17; MC4R barr agon: 8.4*

What do the screens show for `COc1cccc(NC(=O)CN(C)C(=O)c2ccc3c(c2)CC(c2ccccc2)OC3=O)c1` (stereo not given)?
EBI2 block: 33; HTR2A ag: -5; MC4R antagonist: 0; MC4R barr agon: 0

How did FC(F)(F)c1nc2ccccc2nc1N/N=C/c1c(Cl)cccc1Cl do in these assays?
EBI2 block: -9; HTR2A ag: -3; MC4R antagonist: -9; MC4R barr agon: 8.3*

Results for COc1ccc(NC(=O)N2CCCC(c3nc(-c4ccc(C(C)C)cc4)no3)C2)cc1 (stereo not given) ?
EBI2 block: 72*; HTR2A ag: 0; MC4R antagonist: 22; MC4R barr agon: 1

Results for CO[C@H]1CN(C)C(=O)c2ccc(NC(=O)NC(C)C)cc2OC[C@H](C)NC[C@H]1C ?
EBI2 block: -8; HTR2A ag: 2

How did COc1ccc(/C=N/Nc2nc(C)c([N+](=O)[O-])c(N(C)c3ccccc3)n2)cc1OC do in these assays?
EBI2 block: 12; HTR2A ag: 3; MC4R antagonist: 2; MC4R barr agon: 20*

Results for COc1ccc(-c2cc(C)no2)cc1S(=O)(=O)N1CCN(C(=O)c2ccco2)CC1 ?
EBI2 block: -5; HTR2A ag: -1; MC4R antagonist: -3; MC4R barr agon: -3

What do the screens show for `COc1cccc(NC(=O)c2ccc(OC(F)(F)F)cc2)c1`?
EBI2 block: 44*; HTR2A ag: 2; MC4R antagonist: -9; MC4R barr agon: -1

Results for COc1ccccc1N1CCN(Cc2ccc(O)c3ncccc23)CC1 ?
EBI2 block: 73*; HTR2A ag: -14; MC4R antagonist: -3; MC4R barr agon: -1

Results for O=C(NCc1ccccc1Cl)c1ccc(-c2ccccc2)cc1 ?
EBI2 block: 9; HTR2A ag: -5; MC4R antagonist: 5; MC4R barr agon: 9.3*

How did CCN(c1ccc(OC)cc1)S(=O)(=O)N1CCCC(C(=O)NC(C)c2ccccc2)C1 (stereo not given) do in these assays?
EBI2 block: 0; HTR2A ag: 5; MC4R antagonist: 7; MC4R barr agon: 0

Results for COc1ccc(OCc2nnc(NC(=O)Nc3ccccc3F)s2)cc1 ?
EBI2 block: 2; HTR2A ag: 0; MC4R antagonist: 14; MC4R barr agon: 8.3*

How did COc1ccc(/C=C/C(=O)Nc2cc(C)nn2-c2nc3ccccc3n2Cc2cccc([N+](=O)[O-])c2)cc1 do in these assays?
EBI2 block: 20; HTR2A ag: 5; MC4R antagonist: -2; MC4R barr agon: 8.6*

How did COCCC1CCCCN1C(=O)c1ccc2nc(Cc3ccccc3F)oc2c1 (stereo not given) do in these assays?
EBI2 block: 4; HTR2A ag: -2; MC4R antagonist: 3; MC4R barr agon: -1

Results for O=C(CC1CC1)Nc1ccc2c(c1)[C@@H]1C[C@H](CC(=O)NC3CCCC3)O[C@@H](CO)[C@@H]1O2 ?
EBI2 block: -3; HTR2A ag: 2; MC4R antagonist: -6; MC4R barr agon: 3

How did CCCCCCCCCCOC(=O)Cn1c(COc2ccccc2C)[n+](C)c2ccccc21 do in these assays?
EBI2 block: 2; HTR2A ag: 10; MC4R antagonist: 3; MC4R barr agon: 49*

What do the screens show for `COc1ccc(-c2cnc3c(NC(C)=O)cc(-c4cccc(C(=O)N(C)C)c4)cn23)cc1OC`?
EBI2 block: -11; HTR2A ag: -2; MC4R antagonist: 4; MC4R barr agon: 3

How did Cc1nc2ccc(C(=O)NC(C)(C)C)cn2c1N(C)C(=O)CCc1ccccc1 do in these assays?
EBI2 block: 3; HTR2A ag: 6; MC4R antagonist: 0; MC4R barr agon: -1

How did C=CCOc1ccc(/C=C/C(=O)OCC(=O)NC2CCCCCCC2)cc1 do in these assays?
EBI2 block: 3; HTR2A ag: 7; MC4R antagonist: -5; MC4R barr agon: 0

Results for N#CCc1ccccc1C(=O)OCC(=O)N(Cc1ccccc1)Cc1ccccc1 ?
EBI2 block: -3; HTR2A ag: 1; MC4R antagonist: 3; MC4R barr agon: -2

What do the screens show for `Cc1cccc(NC(=O)CC2c3ccccc3Oc3ccccc32)c1`?
EBI2 block: 2; HTR2A ag: 2; MC4R antagonist: 2; MC4R barr agon: 1

What do the screens show for `COc1ccc(-c2cc(C(=O)Nc3c(C)n(C)n(-c4ccccc4)c3=O)c3ccccc3n2)cc1`?
EBI2 block: -7; HTR2A ag: -8; MC4R antagonist: 4; MC4R barr agon: 0

What do the screens show for `COc1ccccc1N1CCN(C(=O)c2cccc(S(=O)(=O)N3CCCCCC3)c2)CC1`?
EBI2 block: 12; HTR2A ag: -4; MC4R antagonist: 10; MC4R barr agon: -2

How did CC(C)(C)N(Cc1ccccc1)C(=O)COC(=O)CN1C(=O)NC2(CCCC2)C1=O do in these assays?
EBI2 block: -9; HTR2A ag: 10; MC4R antagonist: -1; MC4R barr agon: -2
